Test results from ChEMBL document CHEMBL1126072, “Hydantoin bioisosteres. In vivo active spiro hydroxy acetic acid aldose reductase inhibitors” (J Med Chem, 1992).

Tests used:
[1] = target: T1, Aldo-keto reductase family 1 member B1 (Homo sapiens, UniProt P15121); assay: (§1) ARI(aldose reductase inhibitor) enantiospecificity against human placental aldose reductase.
Rattus norvegicus [2] = assay: In vivo inhibition of sorbitol accumulation in sciatic nerves from streptozotocin-diabetic rats dosed over 27 h. at a dose of 10 mg/kg; assay type: functional; details: Sciatic nerve
Rattus norvegicus [3] = assay: In vivo inhibition of sorbitol accumulation in sciatic nerves from streptozotocin-diabetic rats dosed over 27 h. at a dose of 25 mg/kg; assay type: functional; details: Sciatic nerve
Rattus norvegicus [4] = assay: In vivo inhibition of sorbitol accumulation in sciatic nerves from streptozotocin-diabetic rats dosed over 27 h. at a dose of 5 mg/kg; assay type: functional; details: Sciatic nerve
Rattus norvegicus [5] = assay: In vivo inhibition of sorbitol accumulation in sciatic nerves from streptozotocin-diabetic rats dosed over 5 days. at a dose of 10 mg/kg; assay type: functional; details: Sciatic nerve, 120 h
Rattus norvegicus [6] = assay: In vivo inhibition of sorbitol accumulation in sciatic nerves from streptozotocin-diabetic rats dosed over 5 days. at a dose of 2.5 mg/kg; assay type: functional; details: Sciatic nerve, 120 h
Rattus norvegicus [7] = assay: In vivo inhibition of sorbitol accumulation in sciatic nerves from streptozotocin-diabetic rats dosed over 5 days. at a dose of 25 mg/kg; assay type: functional; details: Sciatic nerve, 120 h
Rattus norvegicus [8] = organism: Rattus norvegicus; assay: animal or person; details: Sciatic nerve, 27 h, read-out: Inhibition
Rattus norvegicus [9] = organism: Rattus norvegicus; assay: animal or person; details: Sciatic nerve, 120 h, read-out: Inhibition
Rattus norvegicus [10] = assay: In vivo inhibition of sorbitol accumulation in sciatic nerves from streptozotocin-diabetic rats dosed over 5 days. at a dose of 5 mg/kg; assay type: functional; details: Sciatic nerve, 120 h
Outline: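 Rats made diabetic with iv streptozotocin 85 mg/kg. From day 7, oral gavage once daily for 5 days. Animals killed 3 h after the last dose. Sorbitol in neutralized perchloric acid extracts of 25-mg sciatic nerve portions measured with sheep liver sorbitol dehydrogenase and NAD in pH 9.4 glycine. Percent inhibition against diabetic controls.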

Rattus norvegicus [11] = assay: In vivo inhibition of sorbitol accumulation in sciatic nerves from streptozotocin-diabetic rats given three doses over 27 h. at a dose of 2.5 mg/kg; assay type: functional; details: Sciatic nerve
Outline: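 Male Sprague-Dawley rats (180–220 g, 42–54 days) made diabetic with streptozotocin 85 mg/kg at 0 h. Oral gavage at 4, 7 and 24 h, dose quoted per time point. Sciatic nerve sorbitol measured with sorbitol dehydrogenase/NAD in pH 9.4 glycine. Mean (±SEM) percent inhibition against untreated diabetic controls, Student's t test on absolute sorbitol.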

[12] = target: T1, Aldo-keto reductase family 1 member B1; assay: Inhibitory activity against human placental aldose reductase
Rattus norvegicus [13] = assay: In vivo inhibition of sorbitol accumulation in sciatic nerves from streptozotocin-diabetic rats given one dose per day over 5 days at a dose of 25 mg/kg
[14] = target: T1, Aldo-keto reductase family 1 member B1; assay: Compound was tested in vitro for its inhibitory activity against human placental aldose reductase
Rattus norvegicus [15] = assay: Effective dose was tested against the inhibition of sorbitol accumulation in sciatic nerves from streptozotocin-diabetic rats dosed at 3*25 mg/kg over 27h.; assay type: functional; details: Sciatic nerve
Rattus norvegicus [16] = assay: In vivo inhibition of sorbitol accumulation in sciatic nerves from streptozotocin-diabetic rats dosed at 1*25 mg/kg over 5 days.; assay type: functional, Sciatic nerve
Rattus norvegicus [17] = assay: In vivo inhibition of sorbitol accumulation in sciatic nerves from streptozotocin-diabetic rats dosed at 3*25 mg/kg over 27h.; assay type: functional, Sciatic nerve
Rattus norvegicus [18] = assay: Inhibition of sorbitol accumulation in sciatic nerves from streptozotocin-diabetic rats dosed at 3*25 mg/kg over 27h.; assay type: functional, Sciatic nerve
Rattus norvegicus [19] = assay: Plasma concentration at 3h after the last dose of 25 mg/kg for 5 days.; assay type: functional
[20] = target: T1, Aldo-keto reductase family 1 member B1; assay: as §1; remark: listed apart in the source
Outline: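 Partially purified human placental enzyme (buffer homogenate, 33000g spin, pooled peak fractions, frozen). Rate of NADPH oxidation read at 340 nm, 25 °C, 12 min, in 50 mM phosphate pH 7.1 with 0.4 M NH4SO4, 0.067 mM NADPH, 1.0 mM dl-glyceraldehyde; enzyme at 4 milliunits. Molar IC50 ± SD over n experiments, from log-linear fit with common slope.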

Rattus norvegicus [21] = assay: Nerve concentration at 3h after the last dose of 25 mg/kg for 5 days.; assay type: functional

IC50 [12] [nM]	SMILES	inhibition in vivo at 10 mg/kg (Rattus norvegicus [2]) [%]	inhibition in vivo at 25 mg/kg (Rattus norvegicus [3]) [%]	inhibition in vivo at 5 mg/kg (Rattus norvegicus [4]) [%]	inhibition in vivo at 10 mg/kg (Rattus norvegicus [5]) [%]	inhibition in vivo at 2.5 mg/kg (Rattus norvegicus [6]) [%]	inhibition in vivo at 25 mg/kg (Rattus norvegicus [7]) [%]	inhibition in vivo at 5 mg/kg (Rattus norvegicus [10]) [%]	inhibition in vivo at 2.5 mg/kg (Rattus norvegicus [11]) [%]	other results
	C[C@@H]1C[C@@](O)(CC(=O)O)c2cc(F)c(Cl)cc2O1 (stereo in doubt; 60)	88	98	61	69	19	97			IC50 [1]: 45.5 nM; inhibition in vivo at 2.5 mg/kg (Rattus norvegicus [8]): 39%; inhibition in vivo at 5 mg/kg (Rattus norvegicus [9]): 52%
	O=C(O)Cc1nn(Cc2ccc(Br)cc2F)c(=O)c2ccccc12 [PONALRESTAT]	81	85	57	81	0	88	60	12	
50.9	C[C@@H]1C[C@@](O)(CC(=O)O)c2cc(Cl)c(Cl)cc2O1 (stereo in doubt; 58)	70	89	60	68	31		34	49	Inhibition (Rattus norvegicus [13]): 78%
180	C[C@@H]1C[C@@](O)(CC(=O)O)c2cc(Cl)c(Cl)cc2O1 (stereo in doubt; 18)									IC50 [14]: 140 nM; ED50 (Rattus norvegicus [15]): 8.06 mg/kg; Inhibition (Rattus norvegicus [16]): 39%; Inhibition (Rattus norvegicus [17]): 53%; Inhibition (Rattus norvegicus [18]): 91%; Tissue levels (Rattus norvegicus [19]): 19.7 µg/mL; IC50 [20]: 156 nM; Tissue levels (Rattus norvegicus [21]): 6.01 µg/mL
